DENV2 CPE rescue: inhibitors of DENV2 cytopathic effect, primary screen, cell-based, plate reader, single concentration | DENV2-infected cells, cytopathic effect rescue | CPE inhibition, % at 9.99 µM | 350,000 tested, 1.7% active; in the data active = CPE inhibition above about 20%, passing the limit was not always enough; inconclusive = no clear call, values can overlap the other calls; tested in BHK-21 cells
SIRT5 inh: SIRT5 desuccinylase inhibitors, primary screen, biochemical, fluorescence imaging, single point, set 5; 330,000 tested, 1.1% active; inhibition, % at 15 µM; NAD-dependent protein deacylase sirtuin-5, mitochondrial (Homo sapiens), Q9NXA8; Purified SirT5, succinyl-peptide AMC, trypsin-coupled fluorescence; in the data active = inhibition above about 15%; inconclusive = no clear call, values can overlap the other calls
Target sequence (Q9NXA8 whole entry, looked up): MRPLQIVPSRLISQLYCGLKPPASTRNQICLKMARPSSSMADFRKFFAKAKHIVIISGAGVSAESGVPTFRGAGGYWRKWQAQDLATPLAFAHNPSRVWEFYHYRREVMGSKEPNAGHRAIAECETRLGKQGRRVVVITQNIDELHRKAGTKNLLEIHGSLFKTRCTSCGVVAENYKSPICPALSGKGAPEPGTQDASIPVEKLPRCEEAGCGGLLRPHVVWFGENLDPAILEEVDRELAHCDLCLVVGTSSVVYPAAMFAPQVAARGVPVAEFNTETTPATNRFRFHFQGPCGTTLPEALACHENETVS
E-sel inducer: E-selectin induction in HUVECs, primary screen, imaging, HUVEC, immunofluorescence imaging, single point; activation, % at 7.58 µM; AID 686992, 2013; normalized: neutral wells 0, TNF-alpha wells 100; 260,000 tested, 0.37% active;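 active = mean E-selectin-positive cell signal at least 10% of the positive control, reached in at least 60% of replicates, without over 20% cell loss; inconclusive = no rule given, readout overlaps actives, possibly toxicity-flagged; inactive = the rest, including those meeting only one limit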
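Material: HUVEC primary endothelial cells; Amount: 3,000 cells per well; Dosing: single concentration; Medium: EGM-2 growth medium on 0.1% gelatin-coated wells; Read-out basis: percent E-selectin-positive cells; Signal: immunofluorescence imaging; Control set: TNF-alpha, DMSO.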
A number is an active result; i = inactive; ? = inconclusive; nt = no result shown; ! = not confirmed by another sample. Compounds with a hit are over-represented: about 2.9% of the library has one in this group of screens.

SMILES	DENV2 CPE rescue	SIRT5 inh	E-sel inducer
COc1ccc(-c2cnc3c(c2)C(=O)N([C@H](C)CO)C[C@H](C)[C@@H](CN(C)C(=O)CN(C)C)O3)cc1	i	i	i
COc1ccc2c3c([nH]c2c1)[C@H](CO)N(S(C)(=O)=O)CC31CCN(CC2CCCC2)CC1	28.4	i	i
O=C(C[C@H]1C=C[C@H](NC(=O)c2ccccc2)[C@H](CO)O1)NCc1ccc(Oc2ccccc2)cc1	31	i	i
CCNC(=O)C[C@@H]1CC[C@@H]2[C@@H](COc3ccc(NC(=O)Nc4ccc(F)cc4)cc3C(=O)N2C)O1	i	i	i
OCCOCCn1c(C(CO)Nc2nc(-c3cccc(Br)c3)cs2)nc2ccccc21 (centres undefined)	i	nt	i
O=C(Nc1ccc(C(=O)N2CCOCC2)cc1)Nc1ccc(Cl)cc1Cl	i	i	i
COc1ccc(NC(=O)N(C)C[C@@H]2OCCCC[C@@H](C)Oc3ccc(NS(=O)(=O)c4ccc(F)cc4)cc3C(=O)N([C@H](C)CO)C[C@H]2C)cc1	i	i	i
NC(=O)c1cnn(-c2ccc3ccccc3c2)c1N	i	i	nt
COc1cc(C(=O)NC(=S)NCc2ccncc2)cc(OC)c1OC	i	i	nt
C[C@@H]1CN([C@H](C)CO)C(=O)c2cc(NC(=O)c3ccccc3)ccc2O[C@@H](C)CCCCO[C@@H]1CN(C)Cc1ccccc1	i	nt	nt
Cc1cc(C)n(C(=O)c2cccc([N+](=O)[O-])c2C)n1	i	33.7	nt
C[C@@H]1CN([C@@H](C)CO)C(=O)Cc2cc(NC(=O)Cc3cn(C)c4ccccc34)ccc2O[C@H]1CN(C)C	i	i	i
CC(C)(C)c1ccc(C(=O)OCCN2CCCCC2)cc1	i	i	nt
O=C(CSc1nnc(-c2cccnc2)n1-c1ccc(F)cc1)NCc1ccc2c(c1)OCO2	nt	i	nt
C/C=C/c1ccc2c(c1)O[C@@H](CN(C)C(=O)NC1CCCCC1)[C@H](C)CN([C@@H](C)CO)S2(=O)=O	i	i	i
C[C@@H]1CCCCO[C@@H](CN(C)C(=O)Cc2ccccc2)[C@@H](C)CN([C@@H](C)CO)C(=O)c2cc(NS(=O)(=O)c3ccc(Cl)cc3)ccc2O1	i	i	i
COc1ccccc1-c1cncc(NC(C)=O)n1	27	i	i
COc1ccc(N2C3=C(C(=O)CC(C)(C)C3)C(c3cnn(C)c3)C3=C2CC(C)(C)CC3=O)cc1	i	i	i
O=C(NCCCc1ccccc1)C1CCC(=O)N(Cc2ccc(Cl)cc2)C1 (centres undefined)	i	i	nt
CC[N+]1=C(C)C(C)(C)c2cc(C)ccc21	i	i	169
O=C(O)C(Cc1ccccc1)N1C(=O)C2CCCCC2C1=O (centres undefined)	i	i	nt
C[C@H](CO)N1C[C@H](C)[C@@H](CN(C)C(=O)c2ccc(N3CCN(C)CC3)cc2)OCc2cnnn2CCCC1=O	?	32.8!	i
CN(C)c1ccc(/C=C2\N=C(C(C)(C)C)OC2=O)cc1	i	18	nt
COc1ccc(OC)c(CCNC(=O)C(C)n2nc(C)c3c(C)n(-c4ccc(C)cc4)nc3c2=O)c1 (centres undefined)	i	i	nt
CCc1cccc(Nc2c3c(nc4ncnn24)CCC3)c1	i	i	nt
SMILES	DENV2 CPE rescue	SIRT5 inh	E-sel inducer
C[C@H]1CN([C@@H](C)CO)C(=O)c2cc(N(C)C)ccc2O[C@H]1CN(C)S(=O)(=O)c1cn(C)cn1	i	i	415
CCOc1ccc(NC(=O)CCN2C(=O)C3CCCCC3C2=O)cc1OCC (centres undefined)	i	i	i
C[C@@H]1CCCCO[C@H](CN(C)Cc2ccc(C(F)(F)F)cc2)[C@H](C)CN([C@@H](C)CO)C(=O)c2cc(NS(=O)(=O)c3ccccc3)ccc2O1	i	i	i
O=C(c1ccccc1F)N1CC[C@@H]2[C@H](CO)Nc3ccc(C#Cc4ccc(F)cc4)cc3[C@@H]21	26	nt	i
O=C(Nc1ccccc1C(F)(F)F)C1CCCC1	i	i	i
CC(C)CC#Cc1ccc([C@H]2[C@@H](CO)N3C(=O)CN(S(=O)(=O)c4ccccc4)C[C@@H]23)cc1	i	i	i
C[C@H]1CN([C@@H](C)CO)C(=O)c2cc(-c3cccc(F)c3)cnc2O[C@@H]1CN(C)C(=O)Nc1ccccc1F	i	i	i
CN(CC(=O)Nc1ccc(N2CCOCC2)cc1)C(=O)CC(c1ccccc1)c1ccccc1	i	i	nt
O=Cc1ccc(OCC(=O)Nc2ccccc2-c2ccccc2)cc1	i	i	nt
CN(/N=C/c1cc(Cl)cc(Cl)c1O)C(=S)NC(C)(C)C	i	nt	71
C[C@@H]1CN([C@H](C)CO)C(=O)c2cc(NS(=O)(=O)c3cn(C)cn3)ccc2O[C@@H]1CN(C)C(=O)Nc1ccc2c(c1)OCO2	i	i	62.3
OC[C@H]1[C@H](c2ccc(-c3ccc(F)cc3)cc2)[C@@H]2CN(Cc3ccncc3)CCCCN12	44	i	i
COc1ccccc1-n1cc(C(=O)NCC(=O)N2CCN(c3ccccn3)CC2)c2ccccc2c1=O	i	i	i
Cc1ccc(S(=O)(=O)NC(=O)Nc2ccc(C)cn2)cc1	i	98.4	i
CCNC(=O)Nc1ccc2c(c1)C(=O)N(C)[C@@H]1CC[C@@H](CC(=O)NCc3ccc(F)cc3)O[C@H]1CO2	i	i	i
NC1=NC(=O)C(=Cc2ccccc2)S1	30	nt	i
FC(F)(F)c1cnc(NNC(=S)Nc2ccccc2)c(Cl)c1	i	i	i
C[C@@H]1CCCCO[C@H](CN(C)C(=O)NC2CCCCC2)[C@@H](C)CN([C@H](C)CO)C(=O)c2cc(NC(=O)NC3CCCCC3)ccc2O1	78	i	i
CC(C)C[C@H]1CN=C(N(C)C)N1CCc1cccc(F)c1	i	nt	i
C[C@H](CO)N1C[C@H](C)[C@@H](CN(C)Cc2ccc3c(c2)OCO3)Oc2ccc(NC(=O)CCC(F)(F)F)cc2C1=O	i	i	i
O=C(COC(=O)c1c(F)cccc1F)Nc1ccc2[nH]c(=O)[nH]c2c1	i	i	nt
C=CCNC(=O)COc1c(C)ccc(C)c1C	i	22.7	i
C[C@@H]1CN([C@@H](C)CO)C(=O)c2cc(NC(=O)Cc3cn(C)c4ccccc34)ccc2O[C@H]1CN(C)Cc1ccc2c(c1)OCO2	i	i	39
COc1ccc(S(=O)(=O)N[C@H]2CC[C@H](CC(=O)NCc3ccccc3F)O[C@@H]2CO)cc1	i	i	i
O=C(N/N=C/c1cccc([N+](=O)[O-])c1)c1ccc2c(c1)OCCO2	nt	nt	i
CCCCn1c(N)c(N(CC(C)C)C(=O)C2CCN(c3ncnc4sc(C)c(C)c34)CC2)c(=O)[nH]c1=O	i	i	i
